Here are results for 25 compounds from PubChem BioAssay AID1885 (Broad Institute, 2009).

Each structure is given as a SMILES string. The whole screen tested about 300,000 compounds, of which about 4,400 (1.5%) were called active.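 The calls were made as follows: active = mean inhibition across valid replicates above about 55% (limit read from the data); inconclusive = mean below that limit but half or more replicates reach it; inactive = mean below it, under half of replicates reach it.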 Shown is part of a subset that was picked to be rich in actives.

The nature of the test: Trypanosoma cruzi replication blockers in host cells – luminescence, NIH3T3 host cells, primary screen (AID 1885).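 Also: signal also drops with host cell toxicity which is not excluded here; 0% = plate median of DMSO wells and 100% = zero luminescence signal; higher percent means less beta-gal luminescence so fewer parasites.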 The note with it: T. cruzi beta-gal in NIH3T3, luminescence, 90 h; stronger effect = higher value; concentration not given here. The method in brief: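 assay system = mouse NIH/3T3 fibroblasts infected with β-gal-expressing T. cruzi Tulahuen C4 | input = 5,000 NIH/3T3 host cells per well | buffer or medium = DMEM plus 2% FBS | timing = 3 h host attachment, then at least 90 h co-culture | measured by = GalScreen luminescence, 60 min | evaluation = luminescence reflecting intracellular parasite burden, expressed as percent inhibition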
Turning to `CC(OC(=O)c1ccc(S(=O)(=O)N2CCOCC2)cc1)c1ccccc1` (stereo not given), the inhibition is 1.58% (inactive).
For `COC(=O)C1[C@H]2SC(C)(C)C(C(=O)OC)N2C(=O)N1Cc1nc2ccccc2s1` (stereo not given in full) the value was -4.35% (inactive); for `Cc1cc(C)nc(N/N=C/c2ccc([N+](=O)[O-])o2)n1`, 26.9% (inactive).
With `CC1=C(C(=O)OC2CCCCC2)C(c2cccnc2)n2ncnc2N1` (stereo not given) the figure was 61.7% (active).
For `COCCCNC(=S)N(CCN(C)C)Cc1cc2cc3c(cc2[nH]c1=O)OCCO3` the value was -7.66% (inactive); for `FC(F)Oc1ccccc1NC(=S)Nc1cccc(Cl)c1Cl`, 0.408% (inactive); for `CCN(C(=O)COC(=O)C1CCN(S(=O)(=O)c2ccc(C)c(C)c2)CC1)C1CCS(=O)(=O)C1` (stereo not given), -2.19% (inactive).
As to `CCCNC(=O)c1c(N)n(-c2ccc(S(N)(=O)=O)cc2)c2nc3ccccc3nc12`, the inhibition was -22.9% (inactive).
As for `Cc1nc(N2CCOCC2)c2c(C)c(C(=O)Nc3ccc(C(F)(F)F)cc3)sc2n1`, the inhibition was 68% (active).
For `CC1CCN(C(=S)c2cccc([N+](=O)[O-])c2)CC1` the value was 1.31% (inactive); for `CSc1ccc(/C=C2\NC(=O)NC2=O)cc1`, -13.1% (inactive).
For `CC(Oc1ccc(Br)cc1)C(=O)NCC(c1ccco1)N1CCCCC1` (stereo not given), the inhibition is -0.255% (inactive).
For `O=C(CCN1CCN(C/C=C/c2ccccc2)CC1)Nc1cccc(F)c1` the value was 58.2% (active); for `Cc1ccc(S(=O)(=O)N(C)C)cc1NC(=O)COC(=O)/C=C/c1cccs1`, -8.51% (inactive); for `Cc1cc(NC(=O)CCC2COc3ccccc3O2)no1` (stereo not given), 1.39% (inactive).
Regarding `Cc1cccc(NC(=O)c2ccc([N+](=O)[O-])o2)c1`, the inhibition is 41.2% (inactive).
Regarding `CCCn1c(C2CCCN2c2nc(-c3ccc(OC)cc3)cs2)nc2ccccc21` (stereo not given), the inhibition is -7.75% (inactive).
Take `COc1ccc(C2CC(=O)Oc3ccc(C(C)(C)C)cc32)cc1` (stereo not given): the inhibition is -9.82% (inactive).
On to `CC(C)(C)N1C(=O)[C@H]2[C@@H](c3ccc(Br)cc3)N3C(=O)N(c4cccc(Cl)c4)C(=O)[C@@]3(C)[C@H]2C1=O`, for which the inhibition is -6.33% (inactive).
Turning to `CCN1CCN(CCNC(=O)c2ccc(/C=C3/Sc4ccccc4N(Cc4cccc(C)c4)C3=O)cc2)CC1`, the inhibition is 59% (active).
Take `O=C(NCCN1CCOCC1)c1cc(-c2cccs2)nc2ccccc12`: the inhibition is -5.61% (inactive).
With `CC1=C/C(=N\OS(=O)(=O)c2ccccc2)C=CC1=O` the figure was 68.7% (active).
With `C=CCn1c(SCCOc2ccc(OC)cc2)nnc1C(NC(=O)c1ccc(OC)cc1)C(C)C` (stereo not given) the figure was 4.8% (inactive); with `Fc1ccccc1COc1cccc2cccnc12`, -0.777% (inactive); with `O=C(NCCCNC(=O)NC1CCCCC1)NC1CCCCC1`, -9.22% (inactive).

For orientation: inhibition means the change of the read-out against control, counted positive when it falls.
